In ChEMBL document CHEMBL3872211, “4, 5-Dihydrooxazole-pyrazoline hybrids: Synthesis and their evaluation as potential antimalarial agents” (Eur J Med Chem, 2016):
Converted amounts (≈) assume the structure as drawn. The source made the active and inactive calls. The rule behind the calls is not given here.

Tests used:
Plasmodium falciparum [1] = assay: Antimalarial activity against chloroquine-sensitive Plasmodium falciparum 3D7 infected in human red blood cells assessed as inhibition of schizont stage parasite growth measured after 24 hrs by giemsa staining based assay; assay type: functional, cell-based; conditions: 3D7, 24 h
Procedure, shortened: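 Parasitized RBCs (2-3% parasitemia, 8% hematocrit) in RPMI 1640 with human AB+ serum were exposed to serial dilutions of test samples from 1 mg/ml stock. Incubation was 24 h at 37 °C under 90% N2/5% CO2/5% O2. Giemsa-stained smears were scored for schizonts (≥3 merozoites). IC50 was taken from dose-response curves by non-linear regression.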

[2] = Selectivity index, ratio of IC50 for cytotoxicity against African green monkey vero cells to IC50 for antimalarial activity against chloroquine-resistant Plasmodium falciparum RKL9 infected in human red blood cells; assay type: toxicity, cell-based; conditions: read-out: Ratio IC50
Procedure, shortened: (§1)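 SI = CC50/IC50. CC50 from Vero cells exposed 72 h to compound dilutions, MTT read-out (modified Mosmann method). Antimalarial IC50 from 24 h, 37 °C P. falciparum (3D7 or RKL9) RBC culture, Giemsa schizont counts, non-linear regression.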

[3] = Resistance index, ratio of IC50 for chloroquine-resistant Plasmodium falciparum RKL9 infected in human RBC to IC50 for chloroquine-sensitive Plasmodium falciparum 3D7 infected in human red blood cells; assay type: functional
Procedure, shortened: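 Ratio of IC50 vs RKL9 to IC50 vs 3D7. Both from 24 h, 37 °C culture in RBCs (2-3% parasitemia, 8% hematocrit, RPMI 1640 plus human AB+ serum, 90% N2/5% CO2/5% O2), Giemsa smear schizont counts, non-linear regression.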

Plasmodium falciparum [4] = assay: Antimalarial activity against chloroquine-resistant Plasmodium falciparum RKL9 infected in human red blood cells assessed as inhibition of schizont stage parasite growth measured after 24 hrs by giemsa staining based assay; assay type: functional, cell-based; conditions: RKL9, 24 h
Procedure, shortened: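 P. falciparum RKL9 parasitized RBCs at 2-3% parasitemia, 8% hematocrit in RPMI 1640 with human AB+ serum. Exposed to serial dilutions of test samples, 24 h at 37 °C under 90% N2/5% CO2/5% O2. Giemsa-stained smears; schizonts (≥3 merozoites) counted; IC50 by non-linear regression of dose-response curves.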

[5] = Selectivity index, ratio of IC50 for cytotoxicity against African green monkey vero cells to IC50 for antimalarial activity against chloroquine-sensitive Plasmodium falciparum 3D7 infected in human red blood cells; assay type: toxicity, cell-based; conditions: read-out: Ratio IC50; procedure, shortened: as §1
Plasmodium berghei [6] = assay: Antimalarial activity against Plasmodium berghei NK65 infected in Swiss albino mouse assessed as mean survival days at 5 mg/kg, po administered 4 hrs post infection for 4 days measured up to 30 days (reference value: 7.2 days); assay type: functional
Plasmodium berghei [7] = assay: Antimalarial activity against Plasmodium berghei NK65 infected in Swiss albino mouse assessed as reduction in parasitemia at 5 mg/kg, po administered 4 hrs post infection for 4 days measured on day 4 post infection by giemsa staining based microscopic method; assay type: functional; parameters: scale not given: the % may be the effect or the level left
Procedure, shortened: (§2)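 Peters 4-day suppressive test: female Swiss albino mice (20-25 g), groups of five, infected ip with about 10-15% P. berghei NK65-parasitized erythrocytes from a donor mouse. Oral dosing began 4 h later and was given on days 0-3. Vehicle-only group served as negative control. On day 4, tail-vein smears were methanol-fixed, Giemsa-stained and read at 1000×. % suppression was calculated against the negative control.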

mu-oxodimeric heme [8] = assay: Binding affinity to mu-oxodimeric heme (unknown origin) assessed as 1:1 stoichiometry for mu-oxodimeric heme-compound complex up to 100 uM at pH 5.8 by Job's plot analysis
Procedure, shortened: (§3)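 Hemin stock was 10 mM in 0.1 M NaOH, sonicated 30 min, then diluted in 20 mM phosphate buffer pH 5.8 to give µ-oxodimeric heme. Compound from 2 mM DMSO stock was titrated in (0-100 µM) and absorbance followed at 362 nm. Log K was obtained by titration, and stoichiometry by molar-fraction Job's plot.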

Plasmodium berghei [9] = assay: Antimalarial activity against Plasmodium berghei NK65 infected in Swiss albino mouse assessed as reduction in parasitemia at 50 mg/kg, po administered 4 hrs post infection for 4 days measured on day 4 post infection by giemsa staining based microscopic method; assay type: functional; parameters: scale not given: the % may be the effect or the level left; procedure, shortened: as §2
Heme [10] = assay: Binding affinity to monomeric heme (unknown origin) assessed as association constant at pH 7.4 by UV-titration method
Procedure, shortened: (§4)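 Hemin stock was 1.2 mM in DMSO. It was diluted into aqueous DMSO (40%) buffered with HEPES pH 7.4 (0.02 M), or with MES for the pH 5.6 run. The titrant (2 mM stock in DMSO) was added stepwise at 0-100 µM final, and the Soret band was read at 402 nm. Association constant (log K) was derived by titration.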

Heme [11] = assay: Binding affinity to monomeric heme (unknown origin) assessed as association constant at pH 5.6 by UV-titration method; procedure, shortened: as §4
mu-oxodimeric heme [12] = assay: Binding affinity to mu-oxodimeric heme (unknown origin) assessed as association constant at pH 5.8 by UV-titration method; procedure, shortened: as §3
Plasmodium berghei [13] = assay: Antimalarial activity against Plasmodium berghei NK65 infected in Swiss albino mouse assessed as mean survival days at 25 mg/kg, po administered 4 hrs post infection for 4 days measured up to 30 days (reference value: 7.2 days); assay type: functional
Rattus norvegicus = assay: Acute toxicity in Wistar rat assessed as inflammatory cells infiltration in periportal area of liver at <300 mg/kg, po measured after 14 days; assay type: organism-based; conditions: in vivo, 336 h
Heme [14] = assay: Binding affinity to monomeric heme assessed as 1:1 stoichiometry for heme-compound complex up to 100 uM at pH 5.6 by Job's plot analysis
Procedure, shortened: (§5)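 Monomeric hemin was prepared in 40% DMSO with 0.02 M HEPES (pH 7.4) or 0.02 M MES (pH 5.6). Absorbance was monitored at 402 nm. Complex stoichiometry was determined by a molar-fraction Job's plot.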

Plasmodium berghei [15] = assay: Antimalarial activity against Plasmodium berghei NK65 infected in Swiss albino mouse assessed as reduction in parasitemia at 25 mg/kg, po administered 4 hrs post infection for 4 days measured on day 4 post infection by giemsa staining based microscopic method; assay type: functional; parameters: scale not given: the % may be the effect or the level left; procedure, shortened: as §2
Heme [16] = assay: Binding affinity to monomeric heme assessed as 1:1 stoichiometry for heme-compound complex up to 100 uM at pH 7.4 by Job's plot analysis; procedure, shortened: as §5
Plasmodium berghei [17] = assay: Antimalarial activity against Plasmodium berghei NK65 infected in Swiss albino mouse assessed as mean survival days at 50 mg/kg, po administered 4 hrs post infection for 4 days measured up to 30 days (Rvb= 7.2 days); assay type: functional

Compound	IC50 (Plasmodium falciparum [1]) [µg/mL]	selectivity ratio [2]	Ratio IC50 [3]	IC50 (Plasmodium falciparum [4]) [µg/mL]	selectivity ratio [5]	further results
COc1ccc(C2CC(c3ccc(OCC4=NCCO4)cc3)=NN2)cc1 (configuration not stated)	1.03 (≈ 2.94 µM)	–	–	–	–	–
CC(=O)N1N=C(c2ccc(OCC3=NCCO3)cc2)CC1c1ccc(Cl)cc1 (configuration not stated)	0.513 (≈ 1.29 µM)	9.6	3.06	1.57 (≈ 3.95 µM)	29.5	–
CCN(CC)CCCC(C)Nc1ccnc2cc(Cl)ccc12 (configuration not stated) [CHLOROQUINE]	–	–	–	–	–	MSD (Plasmodium berghei [6]): 30 days; Activity (Plasmodium berghei [7]): 97.1%
Fc1ccc(C2CC(c3ccc(OCC4=NCCO4)cc3)=NN2c2ccccc2)cc1 (configuration not stated)	0.645 (≈ 1.55 µM)	–	–	–	–	–
O=C(/C=C/c1cccc(O)c1)c1ccc(OCC2=NCCO2)cc1	0.515 (≈ 1.59 µM)	7.7	3.05	1.57 (≈ 4.86 µM)	23.6	–
O=C(/C=C/c1cccc([N+](=O)[O-])c1)c1ccc(OCC2=NCCO2)cc1	1.57 (≈ 4.46 µM)	–	–	–	–	–
NS(=O)(=O)c1ccc(N2N=C(c3ccc(OCC4=NCCO4)cc3)CC2c2ccc(Cl)cc2)cc1 (configuration not stated)	0.471 (≈ 0.922 µM)	5.7	3.87	1.82 (≈ 3.57 µM)	22.2	–
Cc1ccc(C2CC(c3ccc(OCC4=NCCO4)cc3)=NN2c2ccccc2)cc1 (configuration not stated)	1.01 (≈ 2.45 µM)	–	–	–	–	–
COc1cccc(/C=C/C(=O)c2ccc(OCC3=NCCO3)cc2)c1	1.82 (≈ 5.4 µM)	–	–	–	–	–
Cc1ccc(/C=C/C(=O)c2ccc(OCC3=NCCO3)cc2)cc1	2.68 (≈ 8.34 µM)	–	–	–	–	–
c1ccc(N2N=C(c3ccc(OCC4=NCCO4)cc3)CC2c2c[nH]c3ccccc23)cc1 (configuration not stated)	0.459 (≈ 1.05 µM)	2.3	9.22	4.23 (≈ 9.7 µM)	21.3	–
O=C(/C=C/c1ccc(F)cc1)c1ccc(OCC2=NCCO2)cc1	0.813 (≈ 2.5 µM)	–	–	–	–	–
NS(=O)(=O)c1ccc(N2N=C(c3ccc(OCC4=NCCO4)cc3)CC2c2cccc([N+](=O)[O-])c2)cc1 (configuration not stated)	1.02 (≈ 1.96 µM)	–	–	–	–	–
O=C(/C=C/c1ccc(Cl)cc1)c1ccc(OCC2=NCCO2)cc1	0.557 (≈ 1.63 µM)	7.8	3.27	1.82 (≈ 5.33 µM)	25.5	–
O=C(/C=C/c1ccc2c(c1)OCCO2)c1ccc(OCC2=NCCO2)cc1	4.23 (≈ 11.6 µM)	–	–	–	–	–
O=C(/C=C/c1cccc(Cl)c1)c1ccc(OCC2=NCCO2)cc1	0.577 (≈ 1.69 µM)	–	–	–	–	–

Compound	IC50 (Plasmodium falciparum [1]) [µg/mL]	selectivity ratio [2]	Ratio IC50 [3]	IC50 (Plasmodium falciparum [4]) [µg/mL]	selectivity ratio [5]	further results
CC(=O)c1ccc(OCC2=NCCO2)cc1	0.737 (≈ 3.36 µM)	–	–	–	–	–
Clc1ccc(C2CC(c3ccc(OCC4=NCCO4)cc3)=NN2c2ccccc2)cc1 (configuration not stated)	0.477 (≈ 1.1 µM)	7.1	3.29	1.57 (≈ 3.64 µM)	23.3	–
COc1cccc(C2CC(c3ccc(OCC4=NCCO4)cc3)=NN2c2ccc(S(N)(=O)=O)cc2)c1 (configuration not stated)	0.413 (≈ 0.815 µM)	8.1	2.27	0.936 (≈ 1.85 µM)	18.4	–
O=C(/C=C/c1ccc([N+](=O)[O-])cc1)c1ccc(OCC2=NCCO2)cc1	0.723 (≈ 2.05 µM)	–	–	–	–	–
NS(=O)(=O)c1ccc(N2N=C(c3ccc(OCC4=NCCO4)cc3)CC2c2ccc(F)cc2)cc1 (configuration not stated)	0.419 (≈ 0.847 µM)	4.6	4.23	1.77 (≈ 3.59 µM)	19.8	–
COc1ccc(C2CC(c3ccc(OCC4=NCCO4)cc3)=NN2c2ccccc2)cc1 (configuration not stated)	0.545 (≈ 1.27 µM)	10.5	2.88	1.57 (≈ 3.67 µM)	30.4	–
O=C(/C=C/c1ccccc1)c1ccc(OCC2=NCCO2)cc1	1.77 (≈ 5.77 µM)	–	–	–	–	–
NS(=O)(=O)c1ccc(N2N=C(c3ccc(OCC4=NCCO4)cc3)CC2c2ccc([N+](=O)[O-])cc2)cc1 (configuration not stated)	0.627 (≈ 1.2 µM)	–	–	–	–	–
NS(=O)(=O)c1ccc(N2N=C(c3ccc(OCC4=NCCO4)cc3)CC2c2ccc3c(c2)OCCO3)cc1 (configuration not stated)	2.15 (≈ 4.03 µM)	–	–	–	–	–
NS(=O)(=O)c1ccc(N2N=C(c3ccc(OCC4=NCCO4)cc3)CC2c2cccc(Cl)c2)cc1 (configuration not stated)	0.552 (≈ 1.08 µM)	8.7	3.9	2.15 (≈ 4.22 µM)	34.2	–
COc1ccc(/C=C/C(=O)c2ccc(OCC3=NCCO3)cc2)cc1	1.57 (≈ 4.66 µM)	–	–	–	–	–
O=C(/C=C/c1c[nH]c2ccccc12)c1ccc(OCC2=NCCO2)cc1	0.936 (≈ 2.7 µM)	–	–	–	–	–
O=C(/C=C/c1ccc(O)cc1)c1ccc(OCC2=NCCO2)cc1	2.44 (≈ 7.54 µM)	–	–	–	–	–
COc1ccc(C2CC(c3ccc(OCC4=NCCO4)cc3)=NN2c2ccc(S(N)(=O)=O)cc2)cc1 (configuration not stated)	0.322 (≈ 0.636 µM)	5.5	2.29	0.737 (≈ 1.45 µM)	12.5	Activity (mu-oxodimeric heme [8]): Active; Activity (Plasmodium berghei [9]): 79.33%; log K (Heme [10]): 5.87; log K (Heme [11]): 4.98; log K (mu-oxodimeric heme [12]): 4.34; MSD (Plasmodium berghei [13]): 11.4 days; Activity (Rattus norvegicus): Non-Toxic; Activity (Heme [14]): Active; Activity (Plasmodium berghei [15]): 63.89%; Activity (Heme [16]): Active; MSD (Plasmodium berghei [17]): 15.6 days
c1ccc2c(C3CC(c4ccc(OCC5=NCCO5)cc4)=NN3)c[nH]c2c1 (configuration not stated)	0.657 (≈ 1.82 µM)	–	–	–	–	–
